Assay results published in ChEMBL document CHEMBL3227960, “Inhibition of uptake of catecholamines by benzylamine derivatives” (J Med Chem, 1979).

System: not listed separately
Test: Inhibition of [3H]norepinephrine reuptake at NET in Sprague-Dawley rat brain cortical synaptosomes incubated for 5 mins prior to [3H]norepinephrine addition measured after 3 mins by scintillation counting analysis
Format: subcellular
Conditions: read-out: I50
In short: (§1)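 Crude P2 synaptosomes from male Sprague-Dawley rat striatum (dopamine) or cerebral cortex (norepinephrine), prepared at 0 °C in 0.32 M sucrose. Tritiated substrate 0.1 μM, 37 °C. Uptake quenched with cold saline plus 100 μM unlabelled substrate, then filtered. 0 °C blanks subtracted. Three inhibitor concentrations, each in triplicate. I50 taken where A0/A1 = 2, by linear regression against concentration.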

With CCN(CCCl)Cc1cccc(C)c1 as the compound, how does the IC50 read?
The IC50 was 0.77 µM.

With CCN(CCCl)Cc1ccccc1Br as the compound, how does the IC50 read?
Its IC50 is 0.05 µM.

For CCN(CCO)Cc1ccccc1Br, which IC50 is on record?
The IC50 was 78 µM.

With CCN(CCCl)Cc1ccccc1OC as the compound, how does the IC50 read?
Its IC50 is 31.1 µM.

For CCN(CCO)Cc1ccccc1C, which IC50 is on record?
The IC50 was 137 µM.

With CCN(CCCl)Cc1ccc(C)cc1 as the compound, how does the IC50 read?
The IC50 was 3.05 µM.

With CCN(CCCl)Cc1cccc(OC)c1 as the compound, how does the IC50 read?
The IC50 was 23.2 µM.

Which IC50 does the source give for ClCCNCc1ccccc1Br here?
The IC50 was 50.2 µM.

Which IC50 does the source give for CCN(CCCl)Cc1ccc(OC)cc1 here?
The IC50 was 29.8 µM.

For CCN(CCO)Cc1cccc(C)c1, which IC50 is on record?
The IC50 was 49 µM.

Biological target: Sodium-dependent dopamine transporter (Rattus norvegicus, UniProt P23977)
Test: Inhibition of [3H]dopamine reuptake at DAT in Sprague-Dawley rat brain striatal synaptosomes incubated for 5 mins prior to [3H]dopamine addition measured after 3 mins by scintillation counting analysis
Format: subcellular
Conditions: read-out: I50
In short: as §1

Sodium-dependent dopamine transporter, sequence (P23977 whole entry): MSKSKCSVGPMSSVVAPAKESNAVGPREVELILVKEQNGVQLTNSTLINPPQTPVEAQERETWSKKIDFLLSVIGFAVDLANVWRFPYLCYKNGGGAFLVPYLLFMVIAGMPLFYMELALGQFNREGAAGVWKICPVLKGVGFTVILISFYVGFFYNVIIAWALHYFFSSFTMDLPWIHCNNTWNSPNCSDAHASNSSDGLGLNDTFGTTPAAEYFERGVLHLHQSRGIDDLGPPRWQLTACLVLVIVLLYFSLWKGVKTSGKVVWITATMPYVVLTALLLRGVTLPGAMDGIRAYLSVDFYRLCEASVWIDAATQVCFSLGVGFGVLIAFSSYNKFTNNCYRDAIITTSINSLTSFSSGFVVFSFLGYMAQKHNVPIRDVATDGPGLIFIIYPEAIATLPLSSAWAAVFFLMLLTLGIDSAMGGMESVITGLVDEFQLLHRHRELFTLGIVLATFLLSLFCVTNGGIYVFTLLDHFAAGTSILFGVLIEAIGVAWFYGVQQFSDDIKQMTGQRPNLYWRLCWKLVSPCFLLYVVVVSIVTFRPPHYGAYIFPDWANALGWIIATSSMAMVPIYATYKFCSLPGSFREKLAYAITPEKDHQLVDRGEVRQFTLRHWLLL

Which IC50 does the source give for CCN(CCCl)Cc1cccc(C)c1 here?
Its IC50 is 28.6 µM.

Which IC50 does the source give for CCN(CCCl)Cc1ccccc1Br here?
The IC50 was 5.87 µM.

Which IC50 does the source give for CCN(CCO)Cc1ccccc1Br here?
The IC50 was 640 µM.

For CCN(CCCl)Cc1ccccc1OC, which IC50 is on record?
Its IC50 is 303 µM.

Which IC50 does the source give for CCN(CCO)Cc1ccccc1C here?
The IC50 was 1050 µM.

Which IC50 does the source give for CCN(CCCl)Cc1ccc(C)cc1 here?
Its IC50 is 78.4 µM.

With CCN(CCCl)Cc1cccc(OC)c1 as the compound, how does the IC50 read?
Its IC50 is 127 µM.

With ClCCNCc1ccccc1Br as the compound, how does the IC50 read?
The IC50 was 326 µM.

With CCN(CCCl)Cc1ccc(OC)cc1 as the compound, how does the IC50 read?
Its IC50 is 147 µM.

For CCN(CCO)Cc1cccc(C)c1, which IC50 is on record?
Its IC50 is 250 µM.
